Test results from ChEMBL document CHEMBL1123791, “3'-substituted 2',3'-dideoxynucleoside analogues as potential anti-HIV (HTLV-III/LAV) agents” (J Med Chem, 1987).

Assays:
[1] = test system: ATH-8 cell line; experiment: Protection of ATH8 cells against the cytopathic effect of HIV.; type: functional; settings: Homo sapiens, read-out: ED50 (the source's name)
[2] = test system: MT4; experiment: Protection was determined by evaluation of cluster morphology and reclustering properties in […] at 0.008 uM concentration.; type: functional, Homo sapiens
[3] = test system: ATH-8 cell line; experiment: Required dose to reduce viability of normal uninfected ATH8 cells.; type: functional; settings: Homo sapiens, read-out: ID50 (the source's name)
[4] = test system: MT4; experiment: Protection was determined by evaluation of cluster morphology and reclustering properties in […] MT-4 cells at 0.2 uM concentration; type: functional, Homo sapiens
[5] = test system: MT4; experiment: Toxicity was determined by evaluation of cluster morphology and reclustering properties in mock infected MT-4 cells at 5 uM concentration; type: cell-based; settings: human, mt4, 5 µM
Procedure, shortened: (§1)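 Mock-infected MT4 cells were seeded at 2.5×10^5 cells/mL with compound at 125–0.00032 µM and cultured 5 days at 37 °C. Cluster morphology was scored microscopically, then cells were dispersed by pipetting and reclustering read after 4 h. Scoring: ++ >90%, + 10–40%, − <10% toxicity.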

[6] = test system: MT4; experiment: Toxicity was determined by evaluation of cluster morphology and reclustering properties in mock infected MT-4 cells at 125 uM concentration; type: cell-based; settings: human, mt4, 125 µM
[7] = test system: MT4; experiment: Protection was determined by evaluation of cluster morphology and reclustering properties in […] MT-4 cells at 5 uM concentration.; type: functional, Homo sapiens
Procedure, shortened: (§2)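 MT4 cells infected with HIV (300 CCID50/well) were seeded at 2.5×10^5 cells/mL with compound at 125, 5, 0.2, 0.008 or 0.00032 µM and kept 5 days at 37 °C. Clusters were scored microscopically, dispersed by pipetting, and reclustering assessed after 4 h at 37 °C. Scoring: +++ >90% protection.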

[8] = test system: MT4; experiment: Toxicity was determined by evaluation of cluster morphology and reclustering properties in mock infected MT-4 cells at 0.2 uM concentration; type: cell-based; settings: human, mt4, 0.2 µM
[9] = test system: MT4; experiment: Protection was determined by evaluation of cluster morphology and reclustering properties in […] MT-4 cells at 5 uM concentration; Range is 10-40; type: functional, Homo sapiens; procedure, shortened: as §2
[10] = test system: MT4; experiment: Protection was determined by evaluation of cluster morphology and reclustering properties in […] MT-4 cells at 0.00032 uM concentration; type: functional, Homo sapiens; procedure, shortened: as §2
[11] = test system: MT4; experiment: Protection was determined by evaluation of cluster morphology and reclustering properties in mock infected MT-4 cells at 125 uM concentration; Range is 10-40; type: functional, Homo sapiens; settings: in the assay text read “HIV infected” for “mock infected”; procedure, shortened: as §2
[12] = test system: MT4; experiment: Toxicity was determined by evaluation of cluster morphology and reclustering properties in mock infected MT-4 cells at 125 uM concentration; Range is 10-40; type: cell-based; settings: human, mt4, 125 µM; procedure, shortened: as §1
[13] = test system: MT4; experiment: Protection was determined by evaluation of cluster morphology and reclustering properties in mock infected MT-4 cells at 125 uM concentration; type: functional, Homo sapiens; settings: in the assay text read “HIV infected” for “mock infected”; procedure, shortened: as §2
[14] = Therapeutic index (Ratio = ID50/ED50).
[15] = test system: MT4; experiment: Protection was determined by evaluation of cluster morphology and reclustering properties in […] MT-4 cells at 0.2 uM concentration; Range is 40-60; type: functional, Homo sapiens; procedure, shortened: as §2
[16] = test system: MT4; experiment: Protection was determined by evaluation of cluster morphology and reclustering properties in […] at 5 uM concentration; Range is 40-60; type: functional, Homo sapiens
[17] = test system: MT4; experiment: Toxicity was determined by evaluation of cluster morphology and reclustering properties in mock infected MT-4 cells at 0.2 uM concentration; Range is 10-40; type: cell-based; settings: human, mt4, 0.2 µM; procedure, shortened: as §1
[18] = test system: MT4; experiment: Toxicity was determined by evaluation of cluster morphology and reclustering properties in mock infected MT-4 cells at 0.00032 uM concentration; type: cell-based; settings: human, mt4, 0.00032 µM; procedure, shortened: as §1
[19] = test system: MT4; experiment: Toxicity was determined by evaluation of cluster morphology and reclustering properties in mock infected MT-4 cells at 0.008 uM concentration; type: cell-based; settings: human, mt4, 0.008 µM; procedure, shortened: as §1
[20] = test system: MT4; experiment: Protection was determined by evaluation of cluster morphology and reclustering properties in […] MT-4 cells at 0.008 uM concentration; Range is 10-40; type: functional, Homo sapiens; procedure, shortened: as §2

SMILES	EC50 [1]	Protection [2]	IC50 [3]	Protection [4]	Toxicity [5]	Toxicity [6]	Protection [7]	Toxicity [8]	Protection [9]	Protection [13]	selectivity ratio [14]	further results
CCc1cn([C@H]2C[C@H](N=[N+]=[N-])[C@@H](CO)O2)c(=O)[nH]c1=O	> 100 µM	<10%	> 100 µM	<10%	< 10%	> 90%		< 10%	10%			Protection [10]: <10%
Nc1ncnc2c1ncn2[C@H]1C[C@H](F)[C@@H](CO)O1					< 10%	< 10%		< 10%				
Cc1cn([C@H]2C[C@H](OS(C)(=O)=O)[C@@H](CO)O2)c(=O)[nH]c1=O	> 100 µM		> 100 µM	<10%	< 10%	< 10%		< 10%	10%	>90%		
Nc1ccn([C@H]2C=C[C@@H](CO)O2)c(=O)n1	0.3 µM	<10%	30 µM		< 10%	> 90%	>90%	< 10%			100	Protection [15]: 40%
CCSC1CC(n2cc(C)c(=O)[nH]c2=O)OC1CO (stereo unspecified)	> 100 µM	<10%	100 µM	<10%	< 10%	> 90%		< 10%	10%		< 1	
Nc1ccn(C2CC3OCC3O2)c(=O)n1 (stereo unspecified)	400 µM		> 500 µM	<10%	< 10%	< 10%	<10%	< 10%			> 1.2	Protection [11]: 10%
CNc1nc(=O)n(C2CC(N=[N+]=[N-])C(CO)O2)cc1C (stereo unspecified)	> 100 µM		> 100 µM	<10%	< 10%	< 10%		< 10%	10%	>90%		
O=c1ccn(C2CCC(CO)O2)c(=O)[nH]1 (stereo unspecified)	> 500 µM		> 500 µM	<10%	< 10%	< 10%	<10%	< 10%		>90%		
CCO[C@H]1C[C@H](n2cc(C)c(=O)[nH]c2=O)O[C@@H]1CO	> 100 µM	<10%	> 100 µM	<10%	< 10%	> 90%		< 10%	10%			
Cc1cn([C@H]2C[C@H](SC#N)[C@@H](CO)O2)c(=O)[nH]c1=O	> 100 µM	<10%	> 100 µM	<10%	< 10%	> 90%		< 10%	10%			
CCc1cn(C2CCC(CO)O2)c(=O)[nH]c1=O (stereo unspecified)		<10%		<10%	< 10%	< 10%	<10%	< 10%		<10%		Toxicity [19]: < 10%
Cc1cn([C@H]2C[C@H](N=[N+]=[N-])[C@@H](CO)O2)c(=O)[nH]c1=O (stereo in doubt; 9k) [ZIDOVUDINE]				<10%			<10%	< 10%		<10%		Toxicity ([5]; 5 µM): < 10%; Toxicity ([6]; 125 µM): < 10%
Nc1ncnc2c1ncn2[C@H]1C[C@H](O)[C@@H](CO)O1 [DEOXYADENOSINE]	> 100 µM		> 100 µM	<10%	< 10%		<10%	< 10%		<10%		Toxicity [12]: 10%
Nc1ccn([C@H]2CC[C@@H](CO)O2)c(=O)n1 [ZALCITABINE]	0.2 µM	<10%	35 µM		< 10%	> 90%	>90%	< 10%			175	Protection [15]: 40%

Continued, in another order:

EC50 [1]	SMILES	Protection [2]	IC50 [3]	Protection [4]	Toxicity [5]	Toxicity [6]	Protection [7]	Toxicity [8]	Protection [9]	Protection [13]	selectivity ratio [14]	further results
> 500 µM	Cc1cn([C@H]2C[C@H](I)[C@@H](CO)O2)c(=O)[nH]c1=O	<10%	> 500 µM	<10%	< 10%	> 90%	<10%	< 10%				
> 500 µM	CCc1cn(C2CC(F)C(CO)O2)c(=O)[nH]c1=O (stereo unspecified)		> 500 µM	<10%	< 10%	< 10%	<10%	< 10%				Protection [11]: 10%
> 100 µM	Cc1cn([C@H]2C[C@@H](OS(C)(=O)=O)[C@@H](CO)O2)c(=O)[nH]c1=O		> 100 µM	<10%	< 10%		<10%	< 10%		>90%		Toxicity [12]: 10%
2.7 µM	Nc1ncnc2c1ncn2[C@H]1CC[C@@H](CO)O1		> 500 µM	<10%	< 10%	< 10%		< 10%		>90%	> 148	Protection [16]: 40%
8 µM	Nc1ccn(C2CC(F)C(CO)O2)c(=O)n1 (stereo unspecified)	<10%	> 250 µM		> 90%	> 90%					> 31	Protection [10]: <10%; Protection [15]: 40%; Toxicity [17]: 10%; Toxicity [18]: < 10%; Toxicity [19]: < 10%
> 500 µM	Cc1cn(C2CC(Cl)C(CO)O2)c(=O)[nH]c1=O (stereo unspecified)	<10%	> 500 µM	<10%	< 10%	> 90%		< 10%	10%			
> 500 µM	Cc1cn(C2CC(Br)C(CO)O2)c(=O)[nH]c1=O (stereo unspecified)	<10%	180 µM	<10%	< 10%	> 90%		< 10%	10%		< 0.4	
> 100 µM	Cc1cn(C2CC(SCCO)C(CO)O2)c(=O)[nH]c1=O (stereo unspecified)		> 100 µM	<10%	< 10%		<10%	< 10%				Protection [11]: 10%; Toxicity [12]: 10%
40 µM	Nc1ncnc2c1ncn2[C@H]1C=C[C@@H](CO)O1		52 µM	<10%	< 10%	> 90%	<10%	< 10%		<10%	1.3	Toxicity [18]: < 10%; Toxicity [19]: < 10%
> 100 µM	Cc1cn([C@H]2C[C@H](OCC(=O)[O-])[C@@H](CO)O2)c(=O)[nH]c1=O.[Na+]		> 100 µM	<10%	< 10%	< 10%	<10%	< 10%		<10%		
> 100 µM	O=c1ccn([C@H]2C=C[C@@H](CO)O2)c(=O)[nH]1	<10%	107 µM	<10%	< 10%	> 90%	<10%	< 10%			< 1.1	
4.1 µM	Cc1cn([C@H]2C=C[C@@H](CO)O2)c(=O)[nH]c1=O [STAVUDINE]		110 µM	>90%	> 90%	> 90%					27	Protection [10]: <10%; Protection [20]: 10%; Toxicity [17]: 10%
